Assay [1] can be described thus: Selectivity ratio of IC50 for human HepG2 cells to MIC for Mycobacterium tuberculosis My 331/88 after 14 days. The format is functional. The procedure, abridged: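 HepG2 cells (passage 12) at 10,000 cells/well in MEM with 10% FBS, 1% glutamine and 1% nonessential amino acids, pre-incubated 24 h at 37 °C, 5% CO2. Compounds in DMSO at eight concentrations in quadruplicate for 24 h. MTS-type reagent added for 1.5 h, absorbance at 490 nm. IC50 from curve fit. SI = IC50 / 14-day MIC against M. tuberculosis 331/88.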

In assay [2] the test system is Mycobacterium avium. The experiment in a line: Antimycobacterial activity against Mycobacterium avium My 330/88 after 21 days by micromethod. The note with it: My 330/88, 504 h. The assay is classed as functional.
The test system of assay [3] is Mycobacterium avium. Description: Antimycobacterial activity against Mycobacterium avium My 330/88 after 14 days by micromethod. The note with it: My 330/88, 336 h. The format is functional.
Assay [4] has as its system Mycobacterium kansasii. Description: Antimycobacterial activity against Mycobacterium kansasii My 235/80 after 7 days by micromethod. The format is functional. The note with it: My 235/80, 168 h.
A further assay deals with HepG2. Description: Cytotoxicity against human HepG2 cells after 24 hrs by CellTiter assay. The assay is classed as cell-based. The note with it: HepG2, 24 h. An outline of the steps:
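Hep G2 cells (passage 12), 10,000 per well in MEM with 1% glutamine, 10% FBS and 1% nonessential amino acids, preincubated 24 h at 37 °C, 5% CO2. Compounds dissolved in DMSO, tested at eight concentrations in quadruplicate for 24 h at 37 °C. MTS-type reagent added for 1.5 h, absorbance read at 490 nm. IC50 = concentration reducing viability to 50% of control.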

Assay [5] addresses T1, Isocitrate lyase (Mycobacterium tuberculosis) (UniProt P9WKK7).
T1 sequence (whole entry): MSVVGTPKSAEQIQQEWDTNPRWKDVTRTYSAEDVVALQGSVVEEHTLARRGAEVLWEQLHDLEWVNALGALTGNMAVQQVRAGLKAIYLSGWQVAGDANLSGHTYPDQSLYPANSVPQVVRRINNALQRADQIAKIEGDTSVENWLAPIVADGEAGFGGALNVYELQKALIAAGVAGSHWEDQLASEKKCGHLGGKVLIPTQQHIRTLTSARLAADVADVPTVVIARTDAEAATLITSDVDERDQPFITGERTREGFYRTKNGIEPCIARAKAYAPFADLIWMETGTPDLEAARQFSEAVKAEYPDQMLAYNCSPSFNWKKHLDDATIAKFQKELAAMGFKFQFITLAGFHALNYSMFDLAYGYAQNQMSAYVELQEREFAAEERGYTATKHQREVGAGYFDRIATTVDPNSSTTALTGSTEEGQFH
The experiment in a line: Inhibition of Mycobacterium tuberculosis H37Rv isocitrate lyase expressed in Escherichia coli BL21(DE3) using (+)-potassium Ds-threo-isocitrate as substrate assessed as glyoxylate phenyl hydrazone formation at 100 umol/L by spectrophotometry.

Assay [6] has as its system Mycobacterium kansasii. The experiment in a line: Antimycobacterial activity against Mycobacterium kansasii My 6509/96 clinical isolate after 14 days by micromethod. The format is functional. The note with it: My 6509/96, 336 h.
Assay [7] relates to Mycobacterium kansasii. The experiment in a line: Antimycobacterial activity against Mycobacterium kansasii My 235/80 after 14 days by micromethod. The note with it: My 235/80, 336 h. The assay is classed as functional.
The subject of assay [8] is Mycobacterium tuberculosis. Description: Antimycobacterial activity against Mycobacterium tuberculosis My 331/88 after 21 days by micromethod. The assay is classed as functional. The note with it: My 331/88, 504 h. The procedure, abridged:
(§1)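 MIC by micromethod at 37 °C, read after 14 and 21 days. Inocula were M. tuberculosis My 331/88 at 10^-3 dilution and M. avium My 330/88 at 10^-5 dilution. Compounds added in DMSO across 1000, 500, 250, 125, 62.5, 32, 16, 8, 4, 2, 1 and 0.5; isoniazid standard in sterile water. MIC taken as the lowest concentration inhibiting growth.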

In assay [9] the test system is Mycobacterium kansasii. Description: Antimycobacterial activity against Mycobacterium kansasii My 6509/96 clinical isolate after 7 days by micromethod. The assay is classed as functional. The note with it: My 6509/96, 168 h.
For assay [10], the system named is Mycobacterium tuberculosis. Description: Antimycobacterial activity against Mycobacterium tuberculosis My 331/88 after 14 days by micromethod. The note with it: My 331/88, 336 h. The format is functional. An outline of the steps:
as §1

For assay [11], the system named is Mycobacterium kansasii. The experiment in a line: Antimycobacterial activity against Mycobacterium kansasii My 235/80 after 21 days by micromethod. The assay is classed as functional. The note with it: My 235/80, 504 h.
The test system of assay [12] is Mycobacterium kansasii. The experiment in a line: Antimycobacterial activity against Mycobacterium kansasii My 6509/96 clinical isolate after 21 days by micromethod. The note with it: My 6509/96, 504 h. The format is functional.

Values after ≈ are worked out from the molar mass of the structure shown.

Turning to `COc1cc(Cl)ccc1C(=S)Nc1ccc(Cl)c(Cl)c1`, in [1], the Selectivity ratio is reported as 3.25. The MIC – broadly, the lowest concentration that inhibits growth of the organism – in the assay on Mycobacterium avium [2] worked out at 32 µM (≈ 11.1 µg/mL); with Mycobacterium avium [3] it was 32 µM (≈ 11.1 µg/mL); against Mycobacterium kansasii [4] it was 16 µM (≈ 5.55 µg/mL); against Mycobacterium kansasii [6], 32 µM (≈ 11.1 µg/mL); against Mycobacterium kansasii [7], 32 µM (≈ 11.1 µg/mL); in assay [8] it was 8 µM (≈ 2.77 µg/mL). For the same molecule, the MIC against Mycobacterium kansasii [9] worked out at 16 µM (≈ 5.55 µg/mL); in assay [10], 2 µM (≈ 0.693 µg/mL); against Mycobacterium kansasii [11] it was 62.5 µM (≈ 21.7 µg/mL); against Mycobacterium kansasii [12], 32 µM (≈ 11.1 µg/mL). For the same molecule, in the assay on HepG2, the IC50 – broadly, the concentration at which inhibition is half-maximal – was found to be 6.5 µM. Besides, the inhibition – broadly, the percentage by which the read-out fell short of the control – in assay [5] worked out at 17%.
Consider `COc1ccc(Cl)cc1C(=O)Nc1cccc(Cl)c1`, for which the MIC came out at 250 µM (≈ 74 µg/mL) against Mycobacterium avium [2]; 250 µM (≈ 74 µg/mL) against Mycobacterium avium [3]; 62.5 µM (≈ 18.5 µg/mL) in the assay with Mycobacterium kansasii [4]; 250 µM (≈ 74 µg/mL) in the assay on Mycobacterium kansasii [6]; 250 µM (≈ 74 µg/mL) against Mycobacterium kansasii [7]; 250 µM (≈ 74 µg/mL) in [8]. The MIC is 125 µM (≈ 37 µg/mL) in the assay with Mycobacterium kansasii [9], 250 µM (≈ 74 µg/mL) in assay [10], 250 µM (≈ 74 µg/mL) in the assay on Mycobacterium kansasii [11] and 250 µM (≈ 74 µg/mL) against Mycobacterium kansasii [12].
For `COc1ccc(Cl)cc1C(=O)Nc1ccc(Cl)cc1`, the MIC in the assay on Mycobacterium avium [2] amounted to 62.5 µM (≈ 18.5 µg/mL); against Mycobacterium avium [3], 62.5 µM (≈ 18.5 µg/mL); against Mycobacterium kansasii [4] it was 62.5 µM (≈ 18.5 µg/mL); against Mycobacterium kansasii [6], 125 µM (≈ 37 µg/mL); against Mycobacterium kansasii [7], 250 µM (≈ 74 µg/mL); in [8], 62.5 µM (≈ 18.5 µg/mL). For the same molecule, the minimum inhibitory concentration (MIC) was 62.5 µM (≈ 18.5 µg/mL) against Mycobacterium kansasii [9], 62.5 µM (≈ 18.5 µg/mL) in [10], 250 µM (≈ 74 µg/mL) against Mycobacterium kansasii [11] and 125 µM (≈ 37 µg/mL) with Mycobacterium kansasii [12].
Turning to `COc1cc(Cl)ccc1C(=S)Nc1ccc([N+](=O)[O-])cc1`, the MIC was 16 µM (≈ 5.16 µg/mL) in the assay with Mycobacterium avium [2]; 16 µM (≈ 5.16 µg/mL) in the assay on Mycobacterium avium [3]; 16 µM (≈ 5.16 µg/mL) against Mycobacterium kansasii [4]; 16 µM (≈ 5.16 µg/mL) with Mycobacterium kansasii [6]; 32 µM (≈ 10.3 µg/mL) against Mycobacterium kansasii [7]; 32 µM (≈ 10.3 µg/mL) in [8]. For the same molecule, the minimum inhibitory concentration (MIC) against Mycobacterium kansasii [9] stood at 16 µM (≈ 5.16 µg/mL); in [10] it was 8 µM (≈ 2.58 µg/mL); against Mycobacterium kansasii [11], 32 µM (≈ 10.3 µg/mL); against Mycobacterium kansasii [12], 32 µM (≈ 10.3 µg/mL).
For the molecule `COc1ccc(Cl)cc1C(=O)Nc1ccc(Cl)c(Cl)c1`, the MIC was 250 µM (≈ 82.6 µg/mL) against Mycobacterium avium [2]; 250 µM (≈ 82.6 µg/mL) against Mycobacterium avium [3]; 62.5 µM (≈ 20.7 µg/mL) against Mycobacterium kansasii [4]; 125 µM (≈ 41.3 µg/mL) in the assay on Mycobacterium kansasii [6]; 250 µM (≈ 82.6 µg/mL) with Mycobacterium kansasii [7]; 125 µM (≈ 41.3 µg/mL) in [8]. The minimum inhibitory concentration (MIC) against Mycobacterium kansasii [9] is 62.5 µM (≈ 20.7 µg/mL); in [10] it was 125 µM (≈ 41.3 µg/mL); in the assay on Mycobacterium kansasii [11] it was 250 µM (≈ 82.6 µg/mL); against Mycobacterium kansasii [12] it was 125 µM (≈ 41.3 µg/mL).
`COc1ccc(Cl)cc1C(=S)Nc1ccc(C(F)(F)F)cc1`: the minimum inhibitory concentration (MIC) against Mycobacterium avium [2] is 16 µM (≈ 5.53 µg/mL); with Mycobacterium avium [3], 16 µM (≈ 5.53 µg/mL); with Mycobacterium kansasii [4], 8 µM (≈ 2.77 µg/mL); in the assay on Mycobacterium kansasii [6], 16 µM (≈ 5.53 µg/mL); against Mycobacterium kansasii [7], 16 µM (≈ 5.53 µg/mL); in assay [8] it was 16 µM (≈ 5.53 µg/mL). For the same molecule, the MIC turned out to be 8 µM (≈ 2.77 µg/mL) in the assay on Mycobacterium kansasii [9], 16 µM (≈ 5.53 µg/mL) in [10], 32 µM (≈ 11.1 µg/mL) in the assay on Mycobacterium kansasii [11] and 16 µM (≈ 5.53 µg/mL) with Mycobacterium kansasii [12].
Turning to `COc1ccc(Cl)cc1C(=O)Nc1cccc(Br)c1`, the MIC against Mycobacterium avium [2] amounted to 62.5 µM (≈ 21.3 µg/mL); in the assay on Mycobacterium avium [3] it was 62.5 µM (≈ 21.3 µg/mL); against Mycobacterium kansasii [4], 62.5 µM (≈ 21.3 µg/mL); with Mycobacterium kansasii [6] it was 62.5 µM (≈ 21.3 µg/mL); against Mycobacterium kansasii [7], 62.5 µM (≈ 21.3 µg/mL); in [8] it was 125 µM (≈ 42.6 µg/mL). The MIC in the assay with Mycobacterium kansasii [9] was found to be 62.5 µM (≈ 21.3 µg/mL); in assay [10] it was 125 µM (≈ 42.6 µg/mL); against Mycobacterium kansasii [11], 62.5 µM (≈ 21.3 µg/mL); against Mycobacterium kansasii [12] it was 62.5 µM (≈ 21.3 µg/mL).
For the molecule `COc1cc(Cl)ccc1C(=S)Nc1ccc(Cl)cc1`, the Selectivity ratio in assay [1] is reported as 0.73. The MIC against Mycobacterium avium [2] stood at 32 µM (≈ 9.99 µg/mL); against Mycobacterium avium [3], 32 µM (≈ 9.99 µg/mL); in the assay on Mycobacterium kansasii [4], 32 µM (≈ 9.99 µg/mL); in the assay on Mycobacterium kansasii [6], 32 µM (≈ 9.99 µg/mL); in the assay with Mycobacterium kansasii [7], 62.5 µM (≈ 19.5 µg/mL); in assay [8], 16 µM (≈ 5 µg/mL). For the same molecule, the minimum inhibitory concentration (MIC) with Mycobacterium kansasii [9] is 16 µM (≈ 5 µg/mL); in assay [10] it was 4 µM (≈ 1.25 µg/mL); with Mycobacterium kansasii [11], 62.5 µM (≈ 19.5 µg/mL); with Mycobacterium kansasii [12], 62.5 µM (≈ 19.5 µg/mL). The molecule also showed an IC50 in the assay on HepG2 of 2.93 µM. For the same molecule, in assay [5], the inhibition worked out at 39%.

Source of the values: ChEMBL document CHEMBL2086318, “Synthesis and in vitro antimycobacterial activity of 2-methoxybenzanilides and their thioxo analogues” (Eur J Med Chem, 2012).
